Source: PubChem BioAssay (several laboratories)
IMP-1 inhibitor – inhibitors of Pseudomonas aeruginosa IMP-1 metallo-beta-lactamase | 290,000 tested, 0.45% active | purified IMP-1, nitrocefin hydrolysis, epi-absorbance fluorescence | inhibition, % at 5.6 µM;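 active = inhibition above the mean plus 3 SD of all compounds in the same screening run, cut at about 4.5% in these data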
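system = purified recombinant IMP-1 beta-lactamase | amount = 0.2 nM IMP-1, as dispensed | medium = HEPES buffer pH 7.1 with ZnSO4 and Brij 35 | times = 25 °C, 15 min preincubation, 25 min reaction | detection = plate fluorescence quenching by hydrolysis product, ex 480/em 530 nm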
VIM-2 inh – inhibitors of Pseudomonas aeruginosa VIM-2 metallo-beta-lactamase; purified VIM-2, nitrocefin hydrolysis, epi-absorbance fluorescence; inhibition, % at 5.6 µM; 290,000 tested, 0.89% active; AID 1527;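 active = inhibition above the mean of all tested compounds plus 3 SD, cutoff set per screening run, cut at about 7.5% in these data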;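 note: red hydrolysis product quenches plate fluorescence so inhibitors raise well fluorescence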
MEKK2wt PB1 HTS – raises or lowers MEK5 binding to wildtype human MEKK2 PB1 domain. binding response (% of control), % at 10 µM. 290,000 tested, 1.1% active. AID 1531. bead flow cytometry, Alexa488-MEK5 binding to MEKK2 WT; actives lie on both sides. Q9Y2U5; in the data active = binding response below about 67% or above about 130%
MEKK3 PB1 HTS – raises or lowers MEK5 binding to the human MEKK3 PB1 domain; Q99759; bead-based flow cytometry, Alexa488-MEK5 binding to MEKK3; actives lie on both sides; 0 = blocked by unlabeled MEK5, 100 = vehicle; binding response (% of control), % at 10 µM; 290,000 tested, 1.4% active; AID 1529;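 active = binding response more than 3 SD above or below the average of its plate-row segment, actives on both sides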;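 note: Alexa488 bead fluorescence after subtracting the streptavidin-only scavenger bead signal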
Target sequence (Q99759 whole entry, looked up, the tested form may be a part): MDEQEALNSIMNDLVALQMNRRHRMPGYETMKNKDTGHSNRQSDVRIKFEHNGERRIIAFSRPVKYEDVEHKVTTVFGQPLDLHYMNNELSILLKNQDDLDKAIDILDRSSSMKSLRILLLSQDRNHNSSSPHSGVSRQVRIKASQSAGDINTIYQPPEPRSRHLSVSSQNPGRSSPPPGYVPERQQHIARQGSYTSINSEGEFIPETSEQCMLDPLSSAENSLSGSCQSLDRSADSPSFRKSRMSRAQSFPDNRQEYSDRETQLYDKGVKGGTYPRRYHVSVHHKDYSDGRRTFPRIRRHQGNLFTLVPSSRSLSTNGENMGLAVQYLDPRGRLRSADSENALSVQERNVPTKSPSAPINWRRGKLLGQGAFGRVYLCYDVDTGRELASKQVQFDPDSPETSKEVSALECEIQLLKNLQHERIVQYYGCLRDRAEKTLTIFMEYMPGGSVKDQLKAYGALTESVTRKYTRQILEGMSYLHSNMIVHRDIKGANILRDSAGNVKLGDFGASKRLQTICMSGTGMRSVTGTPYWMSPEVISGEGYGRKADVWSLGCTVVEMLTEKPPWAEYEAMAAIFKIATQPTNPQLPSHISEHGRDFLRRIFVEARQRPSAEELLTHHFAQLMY
MEKK2mut PB1 HTS – signal of MEK5 binding to mutant human MEKK2 PB1 domain. 290,000 tested, 0.35% active. AID 1530. bead flow cytometry, Alexa488-MEK5 binding to MEKK2 mutant. percent response, % at 10 µM; in the data active = percent response above about 24%, passing the limit was not always enough
Large screens that a line does not name were inactive; [ ] = remark or other dose. Hits are enriched below; roughly 3.4% of the tested compounds scored in any of these assays.

Cn1c(=O)c2c(nc(Oc3ccccc3Br)n2C)n(C)c1=O	VIM-2 inh 10.0
O=S(=O)(c1ccc(-c2csc(Nc3ccc(Br)cc3)n2)cc1)N1CCCC1	MEKK2wt PB1 HTS -4.0
CCn1c(O)c(N=NC(=O)CNc2ccc(C)cc2)c2ccccc21	none
C/C(CC(=O)NCc1ccco1)=N\NC(=O)CC#N	none
CCOC(=O)CCC(NC(=O)c1ccccc1C(=O)NC(CCC(=O)OCC)C(=O)OCC)C(=O)OCC (stereo not drawn)	none
COc1cccc2c1-c1c(O)cccc1C2=O	VIM-2 inh 11.3
CCOC(=O)Cn1c(=O)c2c(nc3n2CCCN3CCc2ccccc2)n(C)c1=O	none
Cc1ccc(S(=O)(=O)N2C(=S)SCC2(C)C)cc1	IMP-1 inhibitor 5.4
CCSc1ncc(Cl)c(C(=O)Nc2ccc(S(N)(=O)=O)cc2)n1	VIM-2 inh 8.6
O=C(Nc1ccc(Cl)cc1)N1CCCN(Cc2ccc(F)cc2)C1	none
CCc1ccc(CCC(=O)Nc2ncc(Cc3ccccc3Cl)s2)o1	MEKK3 PB1 HTS 163.0
CCOC(=O)c1cnc2c(OC)cccc2c1NCc1cccnc1	VIM-2 inh 10.9
COc1cc2c(cc1OC)-c1c(OC)c(OC)cc3ccnc(c13)C2=O	VIM-2 inh 9.0
CCN(CC)C(=O)CN(Cc1ccccc1)S(=O)(=O)c1ccc(F)cc1	none
CCN1CCN(C(=O)C(=O)c2cn(CC(=O)N3CCCCCC3)c3ccccc23)CC1	MEKK2wt PB1 HTS 56.0
Cc1ccccc1NC(=O)c1c(Cl)nc(C)c(Cl)c1C	none
O=C(CC(C(=O)O)c1cccc(Cl)c1)c1ccccc1 (stereo not drawn)	VIM-2 inh 10.6
Cc1cc(NC(=O)c2ccc3c(c2)OCO3)no1	IMP-1 inhibitor 4.7
CCCC(C)C(=O)Nc1nc(C)c(-c2csc(Nc3cc(Cl)ccc3C)n2)s1 (stereo not drawn)	IMP-1 inhibitor 9.9
O=c1c2ccccc2sc2ccc(NCCCN3CCOCC3)cc12	none (no result: IMP-1 inhibitor, VIM-2 inh)
C/C(=N\Nc1ccc([N+](=O)[O-])cc1)c1ccc(C#N)cc1	none
C=CCSc1n[nH]c(-c2ccc(OC)cc2)n1	none
CCOc1ccc(NCc2cccn2-c2nnc(N3CCC(C(=O)NCCCN4CC(C)CC(C)C4)CC3)s2)cc1 (stereo not drawn)	MEKK2wt PB1 HTS 137.0
Cc1cc(NC(=O)Cc2cccs2)no1	IMP-1 inhibitor 6.8 (no result: MEKK2wt PB1 HTS, MEKK3 PB1 HTS, MEKK2mut PB1 HTS)
COc1ccc(C)cc1NC(=O)NNS(=O)(=O)c1ccc(NC(C)=O)cc1	MEKK2wt PB1 HTS 47.0[inhibitor], MEKK3 PB1 HTS 39.0[inhibitor]
N#C/C(=C\c1ccc(OCc2ccc(Br)cc2)cc1)C(=O)Nc1cccc(C(=O)O)c1	IMP-1 inhibitor 6.3
COc1ccc(S(=O)(=O)Nc2cccnc2)c(C)c1C	IMP-1 inhibitor 4.6
COc1ccc(C(OCC(O)CNCCc2ccccc2)c2ccc(OC)cc2)cc1 (stereo not drawn)	MEKK2wt PB1 HTS 151.0
CCCn1c(SCC(=O)N2CCCCC2)nc2c1c(=O)n(C)c(=O)n2C	none
CCN(Cc1ccccc1)C(c1cccc(C#N)c1)c1nnnn1C(C)(C)C (stereo not drawn)	none
COc1ccc(/C=N/NC(=O)c2nn(C)cc2Br)cc1CSCc1ccco1	IMP-1 inhibitor 18.2
COc1ccc(C2=NN(C(=O)CSc3ncccn3)C(c3cccc(OC)c3OC)C2)cc1 (stereo not drawn)	MEKK2wt PB1 HTS -7.0
Cc1ccccc1NC(=O)c1cc2c(=O)n3cccc(C)c3nc2s1	VIM-2 inh 9.2
CSc1nc(SCC(=O)O)c2sc3nc(-c4ccccc4)c4c(c3c2n1)CCC4	IMP-1 inhibitor 64
Cc1cc(NC(=O)Cn2nc(C(=O)O)c3ccccc3c2=O)ccc1Br	none
CC(=O)OC1CC(C)N(C(=O)c2ccccc2)c2ccc(C)cc21 (stereo not drawn)	none
COc1ccc(CNCCC(c2ccc(F)cc2)c2ccc(OC)cc2)cc1 (stereo not drawn)	MEKK2wt PB1 HTS 140.0
O=C(Nc1cccc(-c2nc3cc(Cl)ccc3o2)c1)C1CCCO1 (stereo not drawn)	none
N#CC(C#N)=C(Nc1ccc(F)cc1)SCc1cccc(F)c1	MEKK2wt PB1 HTS 4.0[inhibitor], MEKK3 PB1 HTS 3.0[inhibitor]
CCCCc1nc2cc(C(=O)NC(C)c3cnn(C)c3)ccc2o1 (stereo not drawn)	IMP-1 inhibitor 25.1
O=C(CCN1C(=O)/C(=C\C=C\c2ccccc2)SC1=S)Nc1ccc(C(=O)O)cc1	IMP-1 inhibitor 8.4
Oc1ccc(/C=N/n2c(-c3ccccc3)n[nH]c2=S)cc1	VIM-2 inh 9.2
CCOC(=O)C(=CNc1ccc(NC2=NCC(C)(C)S2)cc1)C(=O)OCC	VIM-2 inh 10.1
COc1ccc(C(CCNCc2ccc(F)cc2)c2ccc(F)cc2)cc1 (stereo not drawn)	none
Oc1ccc(Cl)cc1CNCC1CCCO1 (stereo not drawn)	none
O=C(NNC(=O)C1CC1c1ccccc1)c1ccccc1[N+](=O)[O-] (stereo not drawn)	none
O=C(O)CCCCCNC(=O)C(=O)C1C(=O)Nc2ccccc21 (stereo not drawn)	none
C=CCc1c(C)nc(SC)nc1Nc1ccc(C(C)=O)cc1	VIM-2 inh 8.1
COc1ccc(NC(=S)NNS(=O)(=O)c2ccc3ccccc3c2)c(OC)c1	none
C=CCc1c(C)nc(SC)nc1Nc1ccc(C(=O)O)cc1	none
CCc1ccc(-c2cc(C(=O)NCc3ccccn3)c3ccccc3n2)cc1	none
NS(=O)(=O)c1ccc(CCNC(=S)NC2CCCC2)cc1	MEKK2wt PB1 HTS -10.0
COc1ccc(OC)c(/C(O)=C/C(=O)C(=O)Nc2cc(C)ccc2OC)c1	none
Cc1ccc(CN(C(=O)Cc2cccs2)C(C(=O)NC2CCCC2)c2ccncc2)cc1 (stereo not drawn)	none
CCOc1ccc(N(CC(=O)Nc2ccc(C)c(C)c2)S(=O)(=O)c2c(C)noc2C)cc1	MEKK2wt PB1 HTS 134.0
Cc1cc(N2CCOCC2)nc2cc(O)ccc12	none
COc1cccc(NC(=O)COc2ccc(C(=S)N3CCN(C)CC3)cc2OC)c1	VIM-2 inh 8.3
CN1CCN(C(=O)c2cnn3c(C(F)(F)F)cc(-c4cccs4)nc23)CC1	VIM-2 inh 8.6
N#C/C(=C/c1ccc(-c2ccccc2)o1)c1nc(-c2cccs2)cs1	MEKK2mut PB1 HTS 117.0 (no result: MEKK2wt PB1 HTS)
CCOC(=O)N1CCC(NC(=O)c2ccc(CO)c(C(=O)NC3CCN(C(=O)OCC)CC3)c2)CC1	none
Cc1[nH]c2ccccc2c1/C=C/C(=O)c1ccncc1	VIM-2 inh 8.5
COc1ccc(N2CCN(c3nc4cc(C)ccc4cc3C=O)CC2)cc1	none
O=C(CSc1ncnc2nc[nH]c12)NCCc1ccccc1	none
NCCSc1c(-c2ccc(F)cc2)[nH]c2ccccc12	none
CCc1ccc(OCc2cccc(C(=O)N/N=C\c3cnn(C)c3C)c2)cc1	IMP-1 inhibitor 6.4
CC(C)N1CC(O)=C(c2nc3ccccc3c(=O)[nH]2)C1=N	VIM-2 inh 10.2
Cc1nn2c(Nc3ccccc3)c3c(nc2c1-c1ccccc1)CCC3	MEKK3 PB1 HTS 176.0
CCOC(=O)c1cnc2ccc(OCC)cc2c1NCc1cccnc1	none
